One test deals with Lacticaseibacillus casei. Kind of test: Inhibition of the growth of Lactobacillus casei. It counts as functional, organism-based. An outline of the steps:
(§1)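 Bacterial growth inhibition with folate at 1 ng/mL in the medium. Reported as IC50.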

In a further test the test system is Enterococcus faecium. The experiment in a line: Inhibition of the growth of Streptococcus faecium. The format is functional, organism-based. Put shortly:
as §1

Test [1] concerns the target T1, Trifunctional purine biosynthetic protein adenosine-3 (Homo sapiens, UniProt P22102).
T1 sequence (P22102 whole entry): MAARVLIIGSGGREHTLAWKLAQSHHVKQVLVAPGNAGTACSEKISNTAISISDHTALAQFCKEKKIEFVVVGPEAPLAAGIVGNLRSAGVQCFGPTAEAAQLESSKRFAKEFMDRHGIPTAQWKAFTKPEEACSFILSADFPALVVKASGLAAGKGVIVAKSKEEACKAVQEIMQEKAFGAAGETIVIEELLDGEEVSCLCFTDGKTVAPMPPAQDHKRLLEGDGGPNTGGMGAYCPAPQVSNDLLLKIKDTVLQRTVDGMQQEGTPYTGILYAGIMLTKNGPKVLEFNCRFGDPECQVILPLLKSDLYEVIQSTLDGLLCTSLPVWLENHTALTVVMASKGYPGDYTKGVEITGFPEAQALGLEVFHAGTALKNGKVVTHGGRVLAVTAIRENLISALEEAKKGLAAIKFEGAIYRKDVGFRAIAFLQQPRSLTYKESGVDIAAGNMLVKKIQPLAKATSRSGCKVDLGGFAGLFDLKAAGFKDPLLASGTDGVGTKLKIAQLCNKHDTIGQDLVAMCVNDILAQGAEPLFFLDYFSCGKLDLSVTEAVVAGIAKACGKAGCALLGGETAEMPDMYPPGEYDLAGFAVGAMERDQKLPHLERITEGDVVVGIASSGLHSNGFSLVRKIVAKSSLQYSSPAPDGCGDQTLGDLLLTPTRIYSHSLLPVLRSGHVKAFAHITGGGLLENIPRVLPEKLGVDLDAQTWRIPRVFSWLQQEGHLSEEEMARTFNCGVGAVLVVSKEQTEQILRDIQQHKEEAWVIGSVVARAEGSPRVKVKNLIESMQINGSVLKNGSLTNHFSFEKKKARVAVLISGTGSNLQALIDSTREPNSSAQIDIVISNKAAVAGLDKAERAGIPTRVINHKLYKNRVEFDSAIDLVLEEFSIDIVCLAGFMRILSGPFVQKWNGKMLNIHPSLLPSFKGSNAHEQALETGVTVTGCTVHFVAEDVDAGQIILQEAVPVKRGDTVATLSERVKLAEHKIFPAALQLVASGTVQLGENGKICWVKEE
Kind of test: Inhibition of the GAR transformylase in MOLT-4 human leukemia cells.

Another test has as its system MCF7. The experiment in a line: Inhibition of the growth of MCF-7 human breast adenocarcinoma cells. It counts as functional, cell-based. An outline of the steps:
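MCF-7 cells grown as monolayers in RPMI 1640 with 10% dialyzed heat-inactivated fetal calf serum. 10 nM calcium leucovorin replaced folic acid as the folate source. Cells were seeded at 7.5 × 10⁴ cells/mL. The result is reported as IC50.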

The next test has as its system MOLT-4. Kind of test: Inhibition of the growth of MOLT-4 human leukemia cells. The format is functional, cell-based. An outline of the steps: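 MOLT-4 cells grown in suspension in RPMI 1640 with 10% dialyzed fetal calf serum. 10 nM calcium leucovorin replaced folic acid as the folate source. The result is reported as IC50.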
For test [2], the target named is T2, Trifunctional purine biosynthetic protein adenosine-3 (Mus musculus, UniProt Q64737).
T2 sequence (Q64737 whole entry): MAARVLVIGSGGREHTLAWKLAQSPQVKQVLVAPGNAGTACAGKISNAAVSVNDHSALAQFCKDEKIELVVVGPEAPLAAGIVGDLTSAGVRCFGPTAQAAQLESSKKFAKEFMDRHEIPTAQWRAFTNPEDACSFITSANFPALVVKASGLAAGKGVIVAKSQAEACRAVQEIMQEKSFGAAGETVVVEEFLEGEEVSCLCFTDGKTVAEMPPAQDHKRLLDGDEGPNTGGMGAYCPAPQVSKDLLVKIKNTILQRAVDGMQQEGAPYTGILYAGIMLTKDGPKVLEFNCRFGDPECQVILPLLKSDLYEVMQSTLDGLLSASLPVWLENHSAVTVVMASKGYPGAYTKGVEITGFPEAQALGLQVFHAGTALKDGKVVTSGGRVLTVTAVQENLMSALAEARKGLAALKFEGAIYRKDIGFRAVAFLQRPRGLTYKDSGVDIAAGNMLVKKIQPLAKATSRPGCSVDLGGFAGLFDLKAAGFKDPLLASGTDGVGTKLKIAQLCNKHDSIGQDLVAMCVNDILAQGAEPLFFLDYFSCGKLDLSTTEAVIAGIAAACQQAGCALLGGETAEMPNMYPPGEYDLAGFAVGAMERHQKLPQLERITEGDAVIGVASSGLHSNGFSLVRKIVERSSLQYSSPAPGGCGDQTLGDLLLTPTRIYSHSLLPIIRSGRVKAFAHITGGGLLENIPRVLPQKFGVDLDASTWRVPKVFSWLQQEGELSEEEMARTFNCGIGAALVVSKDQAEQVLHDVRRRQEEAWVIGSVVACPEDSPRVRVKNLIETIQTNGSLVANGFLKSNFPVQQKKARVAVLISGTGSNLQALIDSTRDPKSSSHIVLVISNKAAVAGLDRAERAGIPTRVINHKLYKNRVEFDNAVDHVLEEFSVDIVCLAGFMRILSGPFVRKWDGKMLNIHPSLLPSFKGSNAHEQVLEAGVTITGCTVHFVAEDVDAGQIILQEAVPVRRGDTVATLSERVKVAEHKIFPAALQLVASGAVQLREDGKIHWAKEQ
Kind of test: Inhibition of the GAR transformylase in L1210.

The target of test [3] is T2, Trifunctional purine biosynthetic protein adenosine-3. The experiment in a line: Inhibition of the GAR formyl transferase in L1210. Put shortly: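 GAR formyltransferase activity in L1210 cell extract, run at 30 °C in 50 mM Tris-HCl, pH 7.5. Substrates were (6R)-10-formyltetrahydrofolate at 60 μM and glycylamide ribonucleotide at 0.24 mM. The result is reported as IC50.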

A value given as a limit tells only on which side of the number the result lay.

A word on the IC50: it is the concentration needed to halve the response being measured. Read a low IC50 as greater potency in that assay. Turning to `CC(CC1=Nc2c(O)nc(N)nc2NC1)Cc1ccc(C(=O)NC(CCC(=O)O)C(=O)O)cc1` (stereo not drawn), the results for the IC50 with Lacticaseibacillus casei and in the test with Enterococcus faecium were 1700 nM and 40 nM, respectively.
`CC(Cc1ccc(C(=O)NC(CCC(=O)O)C(=O)O)cc1)CC1CNc2nc(N)nc(O)c2N1` (stereo not drawn): the 50% inhibitory concentration (IC50) is 3800 nM in the test on Lacticaseibacillus casei and 128 nM in the test with Enterococcus faecium.
Consider `CC(Cc1ccc(C(=O)NC(CCC(=O)O)C(=O)O)cc1)Cc1cnc2nc(N)nc(O)c2n1` (stereo not drawn), for which the 50% inhibitory concentration (IC50) in the test with Lacticaseibacillus casei worked out at 4000 nM; in the test on Enterococcus faecium it was 250 nM.
In the case of `Nc1nc2c(c(=O)[nH]1)NC(CCCc1ccc(C(=O)NC(CCC(=O)O)C(=O)O)cc1)CN2` (stereo not drawn), the IC50 in test [1] was found to be 0.014 nM; with MCF7, 4500 nM; in the test on Lacticaseibacillus casei, 540 nM; in the test on Enterococcus faecium it was 30 nM; in the test with MOLT-4 it was 3400 nM; in test [2] it was 0.018 nM.
In the case of `Nc1nc(O)c2nc(CCCc3ccc(C(=O)NC(CCC(=O)O)C(=O)O)cc3)cnc2n1` (stereo not drawn), the IC50 in test [3] is over 2500 nM; with Lacticaseibacillus casei, 2200 nM; with Enterococcus faecium it was 120 nM.
Turning to `CN(Cc1cnc2nc(N)nc(N)c2n1)c1ccc(C(=O)N[C@@H](CCC(=O)O)C(=O)O)cc1` [METHOTREXATE], the IC50 with Lacticaseibacillus casei was determined as 0.02 nM; in the test with Enterococcus faecium, 0.9 nM.
`Nc1nc(O)c2c(n1)NC[C@H](CCNc1ccc(C(=O)NC(CCC(=O)O)C(=O)O)cc1)N2` (stereo partly drawn) [TETRAHYDROHOMOFOLATE] had an IC50 in test [2] of over 0.02 nM.

For the origin of these results see ChEMBL document CHEMBL1124491, “Folate analogues. 31. Synthesis of the reduced derivatives of 11-deazahomofolic acid, 10-methyl-11-deazahomofolic acid, and their evaluation as inhibitors of glycinamide ribonucleotide formyltransferase” (J Med Chem, 1989).
